Results: ChEMBL document CHEMBL4049456, “Identification of 4-(Aminomethyl)-6-(trifluoromethyl)-2-(phenoxy)pyridine Derivatives as Potent, Selective, and Orally Efficacious Inhibitors of the Copper-Dependent Amine Oxidase, Lysyl Oxidase-Like 2 (LOXL2)” (J Med Chem, 2017)

Molecular target: T1, Lysyl oxidase homolog 2 (Homo sapiens) (UniProt Q9Y4K0)
T1 sequence (whole entry): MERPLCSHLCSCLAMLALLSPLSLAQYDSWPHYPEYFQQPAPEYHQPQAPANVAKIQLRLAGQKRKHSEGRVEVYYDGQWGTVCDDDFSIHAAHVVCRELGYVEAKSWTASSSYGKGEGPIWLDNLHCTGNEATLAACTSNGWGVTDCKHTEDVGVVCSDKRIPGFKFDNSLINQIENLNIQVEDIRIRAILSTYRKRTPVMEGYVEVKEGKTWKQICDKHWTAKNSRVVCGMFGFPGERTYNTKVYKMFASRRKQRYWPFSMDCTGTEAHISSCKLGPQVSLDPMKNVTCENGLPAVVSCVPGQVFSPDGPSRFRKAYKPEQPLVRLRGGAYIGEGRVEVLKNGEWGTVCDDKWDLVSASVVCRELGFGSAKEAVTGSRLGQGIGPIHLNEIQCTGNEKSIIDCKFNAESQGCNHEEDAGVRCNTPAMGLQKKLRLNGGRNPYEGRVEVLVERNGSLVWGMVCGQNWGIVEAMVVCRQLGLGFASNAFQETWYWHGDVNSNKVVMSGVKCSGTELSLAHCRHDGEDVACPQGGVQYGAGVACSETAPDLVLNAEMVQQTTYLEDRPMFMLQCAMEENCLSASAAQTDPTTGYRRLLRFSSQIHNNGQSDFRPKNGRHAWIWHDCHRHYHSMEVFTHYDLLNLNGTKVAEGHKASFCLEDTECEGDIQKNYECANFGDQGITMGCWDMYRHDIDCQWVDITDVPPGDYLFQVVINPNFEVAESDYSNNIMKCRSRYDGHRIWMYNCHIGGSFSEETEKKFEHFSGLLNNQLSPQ
Assay: Irreversible inhibition of human LOXL2 assessed as reduction of H2O2 production from oxidative deamination of DAP at 1000 times IC50 preincubated for 2 hrs followed by compound washout and subsequent incubation for 2 hrs prior to substrate addition measured every 2 mins for 40 mins by amplex red reagent-based fluorescence assay relative to control
Summary of the method: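 Wells were washed repeatedly with PBS and equilibrated for 2 h. Recovered activity was then compared with nonwashed controls.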

## Cl.NCc1cc(Oc2cccc(C(=O)N3C[C@@H](O)[C@H](F)C3)c2)nc(C(F)(F)F)c1 (racemic)
  inhibition: 77%
